The results in this text go back to ChEMBL document CHEMBL1146556, “Acetophenone derivatives from Acronychia pedunculata” (J Nat Prod, 2003).

Experiment [1] relates to Radical scavenging activity. Nature of the experiment: Antioxidant activity assessed as DPPH radical scavenging activity after 30 mins. Type of experiment: functional. Put shortly: (§1)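 Radical scavenging was read as percent inhibition after a 30 min incubation.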
Background: DPPH is a stable violet radical that fades when it is reduced.

Experiment [2] deals with T1, Tyrosinase (Homo sapiens, UniProt P14679).
T1 sequence (P14679 whole entry): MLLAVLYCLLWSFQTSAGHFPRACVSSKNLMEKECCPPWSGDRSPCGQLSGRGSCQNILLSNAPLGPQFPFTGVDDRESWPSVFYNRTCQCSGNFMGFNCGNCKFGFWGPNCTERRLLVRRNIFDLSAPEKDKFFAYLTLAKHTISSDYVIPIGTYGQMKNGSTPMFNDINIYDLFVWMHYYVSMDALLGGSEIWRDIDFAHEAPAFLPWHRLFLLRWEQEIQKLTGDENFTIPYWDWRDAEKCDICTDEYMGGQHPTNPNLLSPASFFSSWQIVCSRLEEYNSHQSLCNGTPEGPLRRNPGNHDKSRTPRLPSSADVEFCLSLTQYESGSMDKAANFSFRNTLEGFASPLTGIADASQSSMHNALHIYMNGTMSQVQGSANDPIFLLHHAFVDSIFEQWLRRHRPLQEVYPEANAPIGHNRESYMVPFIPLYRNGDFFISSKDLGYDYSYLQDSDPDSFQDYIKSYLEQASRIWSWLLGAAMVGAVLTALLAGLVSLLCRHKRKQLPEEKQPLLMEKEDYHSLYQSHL
The experiment is described as follows: Inhibition of tyrosinase.

In experiment [3] the test system is Radical scavenging activity. The experiment is described as follows: Antioxidant activity assessed as DPPH radical scavenging activity at 500 uM after 30 mins. Type of experiment: functional. Put shortly: as §1
Experiment [4] concerns the target T2, Tyrosinase (Homo sapiens) (UniProt P14679).
T2 sequence (whole entry): T1 sequence (P14679 whole entry)
The experiment is described as follows: Inhibition of tyrosinase at 500 uM.

In general, IC50 refers to the point on the concentration scale where inhibition reaches its midpoint. `COc1c(CC=C(C)C)c(O)c([C@H](CC(C)C)c2c(O)c(CC=C(C)C)c(O)c(C(C)=O)c2O)c(O)c1C(C)=O` [ACROVESTONE]: the results for the IC50 in experiment [1] and in experiment [2] were 493 µM and 333 µM, respectively. With VITAMIN E, the IC50 in experiment [1] came out at 8.3 µM. What is called inhibition is the drop in the measured response relative to a control, in per cent. With `COc1c(CC=C(C)C)c(O)c(C=O)c(O)c1C(C)=O`, the inhibition in experiment [3] came to 3.1%; in experiment [4], 11.8%. Taken in the same sequence, the figures for `COc1c(CC=C(C)C)c2c(c(O)c1C(C)=O)C=CC(C)(C)O2` were 2.9% and 2.5%. Turning to `COc1c(CC=C(C)C)c(O)c(C(=O)CC(C)C)c(O)c1C(C)=O`, the figures for the inhibition in experiment [3] and in experiment [4] were 8.3% and 16.8%, respectively.

Take `COc1c(CC=C(C)C)c2c(c(O)c1C(C)=O)C[C@H](C(C)(C)O)O2`: the inhibition in experiment [3] amounted to 5.3%; in experiment [4], 6.5%. For `C=C(C)C(O)Cc1c(O)cc(O)c(C(C)=O)c1OC` (stereo not drawn), in that order: 10.3% and 8.1%.
